# m5-HT2A agonist = agonists of mouse serotonin 5-HT2A receptor (HTR2A). P35363. CHO-K1 mHTR2A beta-arrestin complementation, luminescence; percent of 30 µM serotonin response. activation, % at 7.6 µM. actives 0.66% (n = 360,000). AID 624169;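 active means activation above a run cutoff, the mean activation of all tested compounds plus 3 SD, cut at about 14% in these data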;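 further: 0% = plate median of compound wells and 100% = 30 µM serotonin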
# TAAR1 antag = human TAAR1 antagonism. Q96RJ0. CHO RD-HGA16 TAAR1, Fluo-8 calcium fluorescence, antagonist. inhibition, % at 3 µM. actives 1.5% (n = 360,000). AID 624466;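 active means inhibition above a per-plate cutoff, the mean inhibition of test compounds on that plate plus 3 SD, cut at about 49% in these data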;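 further: 0% = DMSO plus EC80 beta-PEA response and 100% = DMSO alone without agonist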
#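 Test system: RD-HGA16 CHO cells with stable hTAAR1 and Gα16 / Probe or stimulus: EC80 β-phenethylamine stimulus / Times: seeding 17-24 h prior, 75-min 37 °C, 30-min RT dye loading / Detection: Fluo-8 calcium-sensitive fluorescence / Read-out basis: % inhibition scaled between DMSO and EC80 PEA controls / Repeats: singlicate, one well per test compound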
# MC4R antagonist = human MC4R antagonism in cAMP assay. actives 0.48% (n = 360,000). inhibition, % at 6.5 µM. P32245. MC4R-expressing cells, MTII-stimulated cAMP, LANCE TR-FRET;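 active means inhibition above its plate's cutoff, the mean of tested wells on that plate plus 3 SD, cut at about 29% in these data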;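 further: 0% = Melanotan II alone and 100% = Melanotan II plus saturating MCL0020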
#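 Test system: U2OS cells stably expressing human melanocortin 4 receptor (MC4R); also added: Melanotan II challenge; compound: 6.5 µM single dose; timing: 30-min compound preincubation, 1-h Melanotan II challenge, 1-h detection, room temperature; signal: Eu-cAMP/anti-cAMP TR-FRET, emission 671 nm; repeats: one well per compound, no replicates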
# TAAR1 ag = human TAAR1 agonism; activation, % at 3 µM; CHO RD-HGA16 TAAR1, Fluo-8 calcium fluorescence; vehicle wells 0%, saturating PEA agonist 100%; Q96RJ0; actives 0.99% (n = 360,000);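 active means activation above the mean activation of all test compounds in the run plus 3 SD, cut at about 38% in these data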
#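 Test system: RD-HGA16 (CHO) cells co-expressing Gα16 and hTAAR1 / Benchmarks: DMSO vehicle as 0%, PEA at EC100 as 100% / Repeats: no replicates (n 1) / Measure: % activation from peak over basal fluorescence ratio, DMSO-to-PEA scaled / Timing: 17-24 h plating, Fluo-8 75 min 37 °C, 30 min RT / Technique: kinetic Fluo-8 calcium fluorescence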
# Beta2AR agonist = human beta-2 adrenergic receptor agonism by FAP | AID 504454 | response, % (test concentration not listed) | P07550 | Am2.2-beta2AR cells, FAP receptor internalization, flow cytometry | actives 0.43% (n = 340,000);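 active means response above a set limit, near 3 SD of response in nonfluorescent compounds, cut at about 42% in these data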
# Target sequence (P07550 whole entry, looked up): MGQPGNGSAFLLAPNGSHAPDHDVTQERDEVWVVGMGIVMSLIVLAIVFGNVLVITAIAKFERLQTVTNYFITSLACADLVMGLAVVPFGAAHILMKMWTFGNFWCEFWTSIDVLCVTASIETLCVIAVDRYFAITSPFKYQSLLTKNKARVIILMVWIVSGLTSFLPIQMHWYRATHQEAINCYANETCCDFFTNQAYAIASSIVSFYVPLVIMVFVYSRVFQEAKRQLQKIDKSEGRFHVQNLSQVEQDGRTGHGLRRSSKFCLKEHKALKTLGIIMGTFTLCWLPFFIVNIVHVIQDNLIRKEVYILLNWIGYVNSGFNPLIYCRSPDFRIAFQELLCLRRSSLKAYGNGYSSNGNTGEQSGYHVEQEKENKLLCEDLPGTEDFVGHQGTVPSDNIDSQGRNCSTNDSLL
# MC4R barr agon = human MC4R agonism via beta-arrestin | activation, % at 8.9 µM | actives 0.98% (n = 360,000) | U2OS MC4R beta-arrestin complementation, luminescence; percent of melanotan II response, DMSO zero;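 active means activation above a per-plate cutoff, the mean activation of sample wells on that plate plus 3 SD, cut at about 8% in these data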
# nonsel antag count = nonselective antagonism, TAAR1 counter-screen; counterscreen cell line, calcium fluorescence, antagonist mode; shares compounds with TAAR1 antag; inhibition, % at 3 µM; actives 77% (n = 2,400); in the data active means inhibition above about 22%;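 further: CHO-Ga16 host cells stimulated with ATP at an EC80 level; 0% = agonist EC80 plus vehicle and 100% = vehicle without agonist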
# TAAR1 ant conf = confirmation of human TAAR1 antagonists. shares compounds with TAAR1 antag. TAAR1-expressing cells, fluorescence antagonist read-out. inhibition, % at 3 µM. actives 40% (n = 2,400). AID 651785; in the data active means inhibition above about 49%;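 further: CHO-Ga16 host cells challenged with agonist PEA near its EC80; 0% = agonist at EC80 plus vehicle and 100% = vehicle with no agonist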
# Ga16 nonsel ag = nonselective Ga16 agonist in TAAR1 antagonist counter-screen; activation, % at 3 µM; Ga16-expressing cells, calcium fluorescence, agonist counterscreen; shares compounds with TAAR1 antag; actives 18% (n = 2,400); in the data active means activation above about 12%;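 further: 0% = vehicle wells and 100% = saturating stimulus response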
# TAAR1 ag counter = counter-screen for human TAAR1 antagonists: TAAR1 agonists | shares compounds with TAAR1 antag | AID 651955 | activation, % at 3 µM | actives 2% (n = 2,400) | hTAAR1 cell line, fluorescence activation, agonist mode; in the data active means activation above about 37%;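 further: CHO cells stably expressing TAAR1 with calcium dye readout; 0% = DMSO vehicle and 100% = full agonist response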
# Numbers without * were called inactive; . = not tested or not shown. Sampled rows, rich in hits. Any-hit rate of the full collection: about 4.3%.
SMILES,m5-HT2A agonist,TAAR1 antag,MC4R antagonist,TAAR1 ag,Beta2AR agonist,MC4R barr agon,nonsel antag count,TAAR1 ant conf,Ga16 nonsel ag,TAAR1 ag counter
Cc1ccc(O)c(NC(=O)c2ccco2)c1,4,-8,8,11,9,-2,.,.,.,.
COC(=O)c1cc2c(c3c4cc(OC)ccc4n(C(=O)c4ccccc4)c13)C(=O)N(Cc1ccco1)C2,.,65*,.,15,.,.,29*,50*,7,6
COc1ccc(O)c(/C=N/NC(=S)NCCc2ccccc2)c1,1,54*,-9,22,6,7,27*,57*,15*,44*
Cc1c(Cl)cccc1NC(=O)Nc1ccccc1C(N)=O,2,0,15,3,1,-1,.,.,.,.
Cc1cc(/C=N\NC(=O)CC(=O)NC2CCCCC2)c(C)n1-c1ccc(Cl)c(Cl)c1,1,56*,-3,14,56*,1,16,71*,10,31
COC(=O)c1c(-c2ccccc2)oc2c1C(OCCO)CCC2 (configuration not stated),-2,-7,.,7,.,.,.,.,.,.
COc1ccc(C(=O)Nc2nnc(-c3cccs3)s2)cc1,-2,4,-9,7,-15,0,.,.,.,.
Cc1n[nH]c(C)c1S(=O)(=O)N(CC(=O)NC1CCCC1)c1ccc(C(C)C)cc1,0,61*,3,9,1,3,22*,38,8,11
COc1ccccc1CN1CC(=O)N2CSC[C@H]2C1=O,2,2,18,-1,2,1,.,.,.,.
CC(=O)c1ccc(N2CCN(C(=O)c3cc(-c4cccnc4)nc4ccc(Br)cc34)CC2)cc1,-4,76*,15,25,24,-3,27*,49*,13*,21
CCOC(=O)c1c(C)[nH]c(C(=O)COC(=O)CNS(=O)(=O)c2ccc(C)cc2)c1C,-4,75*,13,12,14,0,39*,52*,10,11
CC(C)C[C@H]1COc2cccc(F)c2S(=O)(=O)N1,.,-6,.,-1,.,.,.,.,.,.
Cc1nc2ccc(S(=O)(=O)CCC(=O)NCCc3ccccc3)cc2s1,-5,-1,9,-1,.,-1,.,.,.,.
COC(=O)C1=C(C)N(C)C(=NCc2ccc(C(F)(F)F)cc2)NC1c1cccc(Cl)c1 (configuration not stated),.,30,.,25,.,.,.,.,.,.
Cc1ccccc1Cn1nc(C)c(NC(=O)c2sc3ccccc3c2Cl)c1C,-1,55*,-3,9,1,-2,26*,41,5,4
O=C(c1ccco1)N(CCCN1CCOCC1)c1nc(-c2ccc(F)cc2)cs1,-2,57*,3,8,12,3,20,39,5,6
COc1ccc2[nH]c(=O)c(CN(CC3CCCO3)C(=O)Nc3ccccc3OC)cc2c1 (configuration not stated),1,63*,6,16,8,-1,29*,42,6,6
CCOc1ccccc1CN1CCNC(=O)C1CC(=O)NC1CCCCCCC1 (configuration not stated),3,-14,0,2,8,-1,.,.,.,.
CC(C)CNc1ncnc2c1ncn2[C@H]1CN(Cc2ccco2)C[C@@H](CO)O1,0,-8,4,0,.,1,.,.,.,.
CCOC(=O)/C=C(\C)Sc1cc(=O)oc2ccccc12,-6,0,-10,3,-5,1,.,.,.,.
CN(C)S(=O)(=O)N1CCC(Oc2cccc(C(=O)NCCC3=CCCCC3)c2)CC1,0,81*,16,13,20,0,43*,60*,13*,8
COc1ccccc1-c1ccc([C@@H]2C[C@H]3[C@@H](CN2)CON3C)cc1,-5,-17,2,2,.,-1,.,.,.,.
CN(CC(=O)Nc1ccc(F)cc1)C(=O)c1cc(-c2cccs2)nn1-c1ccccc1,-2,69*,11,6,15,-2,28*,45,6,8
CC(C)(C)OC(=O)NCCCC[C@H](NC(=O)c1[nH]cnc1C(=O)Nc1ccc(CNC(=O)OC(C)(C)C)cc1)C(=O)OC(C)(C)C,.,65*,.,13,.,.,28*,49*,8,7
CCN(c1ccccc1)S(=O)(=O)c1ccc(Cl)c(C(=O)OCC(=O)c2[nH]c(C)c(C(C)=O)c2C)c1,-1,63*,3,0,-2,-2,21,27,2,4
SMILES,m5-HT2A agonist,TAAR1 antag,MC4R antagonist,TAAR1 ag,Beta2AR agonist,MC4R barr agon,nonsel antag count,TAAR1 ant conf,Ga16 nonsel ag,TAAR1 ag counter
Cc1c(NC(=O)[C@@H](NC(=O)c2ccc(Cl)c([N+](=O)[O-])c2)C(C)C)c(=O)n(-c2ccccc2)n1C,-5,-6,15,-1,-11,-2,.,.,.,.
COc1ccccc1CN(C)C(=O)c1ccc(S(=O)(=O)Nc2c(C)n(C)n(-c3ccccc3)c2=O)cc1,-1,50*,11,8,1,-2,20,36,5,4
COc1cc(-c2cc3nc4ccccc4n3c(N)c2C#N)cc(OC)c1OC,3,90*,-18,17,15,-1,34*,53*,8,6
Cc1cccc(-n2nc3c(c2NC(=O)c2ccc(S(=O)(=O)N4CCOCC4)cc2)CSC3)c1C,1,5,4,6,5,-2,.,.,.,.
CC(C)(C)OC(=O)C[C@@H]1C/C=C\C[C@@H](CC(=O)N[C@H](CO)Cc2ccccc2)C(=O)NC[C@H](c2ccccc2)OC1=O,-1,53*,10,16,16,0,23*,41,6,7
Cc1ccc(-n2nc3cc(C)c(NC(=S)NC(=O)/C=C/c4ccco4)cc3n2)cc1,1,-13,11,0,-5,2,.,.,.,.
Cc1noc(C)c1-c1ccc(C(=O)Nc2cccc(NS(C)(=O)=O)c2)c2occc12,-2,60*,15,16,.,0,33*,46,11,11
CC(C)c1[nH]nc2c1C(c1cccc(C(F)(F)F)c1)N(c1ccccc1)C2=O (configuration not stated),.,-63,.,0,.,.,.,.,.,.
